The results in this text go back to ChEMBL document CHEMBL4513216, “Probing the Open Global Health Chemical Diversity Library for Multistage-Active Starting Points for Next-Generation Antimalarials” (ACS Infect Dis, 2020).

The data set can be described thus: Toxicity liver stage against HepG2, at 10uM. Details: test concentration 10 uM, cell line HepG2-A16-CD81EGFP. The settings on record: human, HepG2-A16-CD81EGFP cells; read-out: INHIBITION
The format is cell-based. The procedure, abridged:
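Uninfected HepG2-A16-CD81EGFP cells, 3 × 10^3 per well, 1536-well, plated on prespotted compound at 10 μM final, parasite-free screening media added to match infected plates; puromycin 10 μM positive, DMSO 0.5% negative; run in parallel with 48 h PbLuc assay at 37 °C, 5% CO2; viability by CellTiter-Glo luminescence, normalized to controls.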

Turning to `CC(=O)N1CCN(c2ccccc2CNc2cc(F)cc(F)c2)CC1`, the cytotoxicity at 10 µM came to 3.7%.

As for `CCc1csc(NC(=O)NCc2ccccn2)n1`, the cytotoxicity at 10 µM was -4.61%.

Regarding `Fc1ccccc1Cc1noc(CN2CC[C@@H]3CCCC[C@H]3C2)n1`, the cytotoxicity at 10 µM was -6.1%.

Take `CCOC(=O)CC(c1ccc(OC)cc1)c1c(O)n[nH]c1C` (centres undefined): the cytotoxicity at 10 µM was -0.244%. Then `Cn1cc(Br)cc(NC(=O)CC2CCC2)c1=O`, with -8.15%; and `Cn1cnc2c1CCN(CC(O)c1ccc(S(C)(=O)=O)cc1)C2` (centres undefined), with -3.3%. For `CCN1C[C@H]2CCN(c3ncccn3)CC[C@H]2S1(=O)=O`, the cytotoxicity at 10 µM was -7.08%. In the case of `O=C(c1cn[nH]c1)N1CCC2(CCCN(Cc3ccc(F)c(F)c3)C2)C1` (centres undefined) it was 6.07%. With `CC(C)c1nc(CN(C)C(=O)c2cn3ccsc3n2)cs1`, the cytotoxicity at 10 µM stood at 8.35%. In the case of `Cc1ccc(O)c(CNC2CCc3nc(C(C)C)nn3C2)n1` (centres undefined) it was -8.54%. In the case of `Cc1cc(C(=O)N2C[C@@H]3CN(S(C)(=O)=O)CCO[C@@H]3C2)c(C)o1` it was -3.49%; in that of `Cc1cc(CC(=O)NC2CCCN(c3ccccc3F)C2=O)n[nH]1` (centres undefined), 1.46%. `Cn1cc(C2CCCN2C(=O)c2ccc(Br)o2)cn1` (centres undefined): the cytotoxicity at 10 µM is -3.32%.

Consider `CC(C)(C(=O)N1CCCC(OCc2cccnc2)C1)n1cccc1` (centres undefined), for which the cytotoxicity at 10 µM is -4.06%. Consider `CC1CN(Cc2ccccc2)CCCN1CCCS(C)(=O)=O` (centres undefined), for which the cytotoxicity at 10 µM turned out to be 5.27%. As to `N#CCCCS(=O)(=O)NC(=O)c1cccc(Cl)c1F`, the cytotoxicity at 10 µM was -2.8%. On to `Cc1noc(C)c1CN1CC2(CCN(C(=O)c3ccoc3C)C2)CC1=O` (centres undefined), for which the cytotoxicity at 10 µM came to 7.78%. In the case of `CCn1nc2c(cc1=O)CN(Cc1cc(C)on1)CC2` it was 0.341%. `CC(C)CCN1CCc2[nH]nc(C(=O)N3CC=CC3)c2C1`: the cytotoxicity at 10 µM was -121%. Take `CCc1nc(C2CCCN(C(=O)c3ccc(O)nc3)C2)no1` (centres undefined): the cytotoxicity at 10 µM is -11.7%.

As for `CC(C)=CCN1CCN(Cc2cccc(C)n2)CC1CCO` (centres undefined), the cytotoxicity at 10 µM was 1.99%. In the case of `Cc1ncc(CNC2CC(=O)N(CCc3ccc(F)cc3)C2)n1C` (centres undefined) it was -0.309%; in that of `CSCC(=O)N[C@H]1CN(CC2CCOCC2)C[C@@H]1c1ccccc1`, -3.97%.

As for `CCn1cc(-c2cc(C(=O)N3CCOCC3)c3cc(Cl)ccc3n2)cn1`, the cytotoxicity at 10 µM is -1.53%. In the case of `Cc1cccc(OC2CCN(Cc3ncc[nH]3)CC2)c1` it was -7.15%; in that of `CC(C)Oc1ccc(C(=O)NCc2ccnc(N3CCCC3)c2)cn1`, 47.3%.

As for `CC(C)(C)C1CCC(NCCN2CCOCC2)CC1` (centres undefined), the cytotoxicity at 10 µM amounted to 0.741%. Turning to `Cc1ccc(S(=O)(=O)N2CCN(CCC(N)=O)CC2)s1`, the cytotoxicity at 10 µM is -9.88%. For `CCc1noc(C)c1C(=O)N1CCN(c2nc(C)cc(OC)n2)CC1`, the cytotoxicity at 10 µM was -13.8%. In the case of `Cc1ccc(S(=O)(=O)N(C)CC(N)=O)c(Cl)c1` it was 5.79%; in that of `CC(C)c1noc(C(C)N2CCN(Cc3ccco3)CC2)n1` (centres undefined), -7.67%; in that of `COCCC(=O)N1Cc2cnc(Cc3ccc(OC)cc3)nc2C1`, -0.641%. In the case of `Cn1nc(CNC(=O)C2CCN(S(C)(=O)=O)CC2)cc1C1CC1` it was -2.87%; in that of `COC(=O)c1ccc(C(=O)NCC2(O)CCOCC2)cc1`, -5.08%; in that of `COCC1Cn2nnc(-c3cnn(C)c3)c2CN1Cc1ccco1` (centres undefined), -9.44%. As for `CC(C)(C)c1n[nH]c(C2CN(C(=O)c3cc(Cl)c[nH]3)CCO2)n1` (centres undefined), the cytotoxicity at 10 µM was -10.6%. Then `CN(CC(=O)NC(C)(C)C)Cc1cccc2c1OCCO2`, with -26.5%; and `CCOC(=O)CNc1nc(C(C)(C)C)nc2c1cnn2C`, with -12.8%. As to `COCC(=O)N1CC[C@H]2C[C@H](C)O[C@@H]2C1`, the cytotoxicity at 10 µM was -0.877%.
